ChEMBL document CHEMBL1955854, “New retinoid derivatives as back-ups of Adarotene” (Bioorg Med Chem, 2012)

Legend:
[1] = Chemical stability in aqueous buffer containing 5% DMSO and 5% tween 80 at pH 7.4 assessed as compound recovery in anoxic conditions after 24 hrs by UPLC analysis; format: physicochemical; conditions: read-out: Stability
In short: (§1)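 Stability at 37 °C in aqueous buffer with 5% DMSO and 5% Tween 80 at pH 1.2, 6.8 or 7.4; percent recovery by HPLC/UPLC on BEH C18 column, water+0.1% TFA/acetonitrile gradient from 40% to 95% acetonitrile over 8 min, room temperature.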

[2] = Chemical stability in aqueous buffer containing 5% DMSO and 5% tween 80 at pH 6.8 assessed as compound recovery in anoxic conditions after 24 hrs by UPLC analysis; format: physicochemical; conditions: read-out: Stability; in short: as §1
[3] = Chemical stability in aqueous buffer containing 5% DMSO and 5% tween 80 at pH 1.2 assessed as compound recovery in anoxic conditions after 3 hrs by UPLC analysis; format: physicochemical; conditions: read-out: Stability; in short: as §1
NCI-H460 = test: Antiproliferative activity against human NCI-H460 cells incubated for 24 hrs drug exposure measured after 48 hrs of recovery by sulforhodamine B assay; format: functional, cell-based
[4] = Chemical stability in aqueous buffer containing 5% DMSO and 5% tween 80 at pH 1.2 assessed as compound recovery in anoxic conditions after 12 hrs by UPLC analysis; format: physicochemical; conditions: pH 1.2, 12 h; in short: as §1
[5] = Solubility in water; format: physicochemical; conditions: buffer
A-431 = test: Antiproliferative activity against human A431 cells incubated for 24 hrs drug exposure measured after 48 hrs of recovery by sulforhodamine B assay; format: functional, cell-based
[6] = Chemical stability in aqueous buffer containing 5% DMSO and 5% tween 80 at pH 6.8 assessed as compound recovery in anoxic conditions after 6 hrs by UPLC analysis; format: physicochemical; conditions: read-out: Stability; in short: as §1
[7] = Chemical stability in aqueous buffer containing 5% DMSO and 5% tween 80 at pH 7.4 assessed as compound recovery in anoxic conditions after 6 hrs by UPLC analysis; format: physicochemical; conditions: read-out: Stability; in short: as §1
Plasma [8] = test: Prodrug conversion in mouse plasma assessed as drug concentration at 3 hrs; format: ADME, cell-free
In short: (§2)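 Prodrugs already shown stable at pH 1.2, 6.8 and 7.4 were incubated in murine plasma and sampled over time up to 6 h. A parallel incubation used murine plasma pretreated with the esterase inhibitor PMSF (phenylmethyl sulfonyl fluoride).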

Plasma [9] = test: Prodrug conversion in mouse plasma assessed as drug concentration at 0.5 hrs in presence of esterase inhibitor PMSF; format: ADME, cell-free
In short: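 Prodrug incubated with murine plasma pretreated with the esterase inhibitor PMSF, run alongside untreated plasma; release of parent followed over time.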

Plasma [10] = test: Prodrug conversion in mouse plasma assessed as drug concentration at 1 hr; format: ADME, cell-free; in short: as §2
Plasma [11] = test: Prodrug conversion in mouse plasma assessed as drug concentration at 6 hrs; format: ADME, cell-free; in short: as §2
Plasma [12] = test: Prodrug conversion in mouse plasma assessed as drug concentration at 0.5 hrs; format: ADME, cell-free; in short: as §2
Plasma [13] = test: Prodrug conversion in mouse plasma assessed as drug concentration at 6 hrs in presence of esterase inhibitor PMSF; format: ADME, cell-free; in short: as §2

remaining at 24 h [1] [%]	remaining at 24 h [2] [%]	remaining at 3 h [3] [%]	IC50 (NCI-H460) [nM]	Stability [4]	solubility [5]	IC50 (A-431) [nM]	remaining at 6 h [6] [%]	remaining at 6 h [7] [%]	Drug metabolism (Plasma [8]) [%]	Drug metabolism (Plasma [9]) [%]	Drug metabolism (Plasma [10]) [%]	Drug metabolism (Plasma [11]) [%]	Drug metabolism (Plasma [12]) [%]	Drug metabolism (Plasma [13]) [%]	SMILES
> 99	> 99	> 99	> 10000	Stable	Insoluble	–	–	–	–	–	–	–	–	–	O=C(O)/C=C/c1ccc(-c2ccc(OCCN3CCOCC3)c(C34CC5CC(CC(C5)C3)C4)c2)cc1
–	–	–	4200	Stable	Insoluble	–	–	–	–	–	–	–	–	–	COCCOCOc1ccc(-c2ccc(/C=C/C(=O)O)cc2)cc1C12CC3CC(CC(C3)C1)C2
12	39	> 99	510	Stable	Insoluble	410	92	62	–	–	–	–	–	–	CC(C)[C@H](N)C(=O)Oc1ccc(-c2ccc(/C=C/C(=O)O)cc2)cc1C12CC3CC(CC(C3)C1)C2.Cl
> 99	> 99	> 99	170	Stable	Insoluble	330	–	–	–	–	–	–	–	–	O=C(O)/C=C/c1ccc(-c2ccc(OC(=O)COCCOCCOCC(=O)O)c(C34CC5CC(CC(C5)C3)C4)c2)cc1
–	–	–	7800	Stable	Insoluble	–	–	–	–	–	–	–	–	–	CCCCC/C=C/C/C=C/CCCCCCCC(=O)Oc1ccc(-c2ccc(/C=C/C(=O)O)cc2)cc1C12CC3CC(CC(C3)C1)C2
> 99	> 99	> 99	850	Stable	Insoluble	–	–	–	100	43.95	100	100	100	99.76	O=C(O)/C=C/c1ccc(-c2ccc(OC(=O)C3CC3)c(C34CC5CC(CC(C5)C3)C4)c2)cc1
> 99	> 99	> 99	5000	Stable	Insoluble	–	–	–	–	–	–	–	–	–	CC(C)NC(=O)Oc1ccc(-c2ccc(/C=C/C(=O)O)cc2)cc1C12CC3CC(CC(C3)C1)C2
> 99	> 99	> 99	1390	Stable	Insoluble	–	–	–	–	–	–	–	–	–	CCCCCCCCCCCNC(=O)Oc1ccc(-c2ccc(/C=C/C(=O)O)cc2)cc1C12CC3CC(CC(C3)C1)C2

More lines, now with the values behind:

SMILES	remaining at 24 h [1] [%]	remaining at 24 h [2] [%]	remaining at 3 h [3] [%]	IC50 (NCI-H460) [nM]	Stability [4]	solubility [5]	IC50 (A-431) [nM]	remaining at 6 h [6] [%]	remaining at 6 h [7] [%]	Drug metabolism (Plasma [8]) [%]	Drug metabolism (Plasma [9]) [%]	Drug metabolism (Plasma [10]) [%]	Drug metabolism (Plasma [11]) [%]	Drug metabolism (Plasma [12]) [%]	Drug metabolism (Plasma [13]) [%]
N#CCOc1ccc(-c2ccc(/C=C/C(=O)O)cc2)cc1C12CC3CC(CC(C3)C1)C2	> 99	> 99	> 99	850	Stable	Insoluble	–	–	–	–	–	–	–	–	–
O=C(O)/C=C/c1ccc(-c2ccc(OCN3C(=O)c4ccccc4C3=O)c(C34CC5CC(CC(C5)C3)C4)c2)cc1	> 99	> 99	> 99	8400	Stable	Insoluble	–	–	–	–	–	–	–	–	–
CCCOC(=O)OCOc1ccc(-c2ccc(/C=C/C(=O)O)cc2)cc1C12CC3CC(CC(C3)C1)C2	> 99	> 99	> 99	320	Stable	Insoluble	–	–	–	–	–	–	–	–	–
CC(=O)Oc1ccc(-c2ccc(/C=C/C(=O)O)cc2)cc1C12CC3CC(CC(C3)C1)C2	> 99	> 99	> 99	260	Stable	Insoluble	530	–	–	–	–	–	–	–	–
CN1CCN(CCCC(=O)Oc2ccc(-c3ccc(/C=C/C(=O)O)cc3)cc2C23CC4CC(CC(C4)C2)C3)CC1	64	85	> 99	240	Stable	Insoluble	410	98	89	–	–	–	–	–	–
CCCCCCCCCCC(=O)Oc1ccc(-c2ccc(/C=C/C(=O)O)cc2)cc1C12CC3CC(CC(C3)C1)C2	> 99	> 99	> 99	1540	Stable	Insoluble	–	–	–	–	–	–	–	–	–
NC1(C(=O)Oc2ccc(-c3ccc(/C=C/C(=O)O)cc3)cc2C23CC4CC(CC(C4)C2)C3)CC1.O=C(O)C(F)(F)F	62	> 99	> 99	100	Stable	Insoluble	400	–	88	96.66	87.31	96.87	96.31	97.02	97.77
CNCCNC(=O)Oc1ccc(-c2ccc(/C=C/C(=O)O)cc2)cc1C12CC3CC(CC(C3)C1)C2.Cl	36	69	> 99	240	Stable	Insoluble	320	92	76	99.94	1.35	99.8	99.95	96.23	17.55
O=C(O)/C=C/c1ccc(-c2ccc(OC(=O)NC3CCN(C(=O)OCc4ccccc4)CC3)c(C34CC5CC(CC(C5)C3)C4)c2)cc1	> 99	> 99	> 99	5000	Stable	Insoluble	–	–	–	–	–	–	–	–	–
O=C(O)/C=C/c1ccc(-c2ccc(OC(=O)NCC(=O)O)c(C34CC5CC(CC(C5)C3)C4)c2)cc1	> 99	> 99	> 99	3000	Stable	Insoluble	–	–	–	–	–	–	–	–	–
CC(C)C[C@H](NC(=O)Oc1ccc(-c2ccc(/C=C/C(=O)O)cc2)cc1C12CC3CC(CC(C3)C1)C2)C(=O)NCC(=O)O	> 99	> 99	> 99	3500	Stable	Insoluble	–	–	–	–	–	–	–	–	–
